Compound activity as filed in PubChem BioAssay.
KCNQ1 inh: inhibitors of human KCNQ1 channel, primary screen, cell-based, thallium flux, high-throughput; CHO-K1 KCNQ1, FluxOR thallium flux fluorescence; active compounds read high; B-score at 10 µM; Potassium voltage-gated channel subfamily KQT member 1 (Homo sapiens), P51787; 310,000 tested, 1.3% active;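 active means compounds whose thallium flux B-score, printed positive for inhibition, exceeds three library SD while starting fluorescence stays within three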;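 further: channel opened by potassium depolarization with thallium stimulus after 20 min compound exposure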
hERG protect: hERG rescue from dofetilide block, primary screen, cell-based, CHO-hERG, FluxOR thallium flux, dofetilide IC70 | Voltage-gated inwardly rectifying potassium channel KCNH2 (Homo sapiens), Q12809 | dofetilide IC70 present | activation (rescue from dofetilide block), less the hit threshold, % at 10 µM | 310,000 tested, 0.51% active;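 active means activation above the mean of controls blocked by dofetilide plus 5 SD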;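 further: thallium influx through hERG after potassium depolarization seen as dye fluorescence rise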
Target sequence (Q12809 whole entry, looked up): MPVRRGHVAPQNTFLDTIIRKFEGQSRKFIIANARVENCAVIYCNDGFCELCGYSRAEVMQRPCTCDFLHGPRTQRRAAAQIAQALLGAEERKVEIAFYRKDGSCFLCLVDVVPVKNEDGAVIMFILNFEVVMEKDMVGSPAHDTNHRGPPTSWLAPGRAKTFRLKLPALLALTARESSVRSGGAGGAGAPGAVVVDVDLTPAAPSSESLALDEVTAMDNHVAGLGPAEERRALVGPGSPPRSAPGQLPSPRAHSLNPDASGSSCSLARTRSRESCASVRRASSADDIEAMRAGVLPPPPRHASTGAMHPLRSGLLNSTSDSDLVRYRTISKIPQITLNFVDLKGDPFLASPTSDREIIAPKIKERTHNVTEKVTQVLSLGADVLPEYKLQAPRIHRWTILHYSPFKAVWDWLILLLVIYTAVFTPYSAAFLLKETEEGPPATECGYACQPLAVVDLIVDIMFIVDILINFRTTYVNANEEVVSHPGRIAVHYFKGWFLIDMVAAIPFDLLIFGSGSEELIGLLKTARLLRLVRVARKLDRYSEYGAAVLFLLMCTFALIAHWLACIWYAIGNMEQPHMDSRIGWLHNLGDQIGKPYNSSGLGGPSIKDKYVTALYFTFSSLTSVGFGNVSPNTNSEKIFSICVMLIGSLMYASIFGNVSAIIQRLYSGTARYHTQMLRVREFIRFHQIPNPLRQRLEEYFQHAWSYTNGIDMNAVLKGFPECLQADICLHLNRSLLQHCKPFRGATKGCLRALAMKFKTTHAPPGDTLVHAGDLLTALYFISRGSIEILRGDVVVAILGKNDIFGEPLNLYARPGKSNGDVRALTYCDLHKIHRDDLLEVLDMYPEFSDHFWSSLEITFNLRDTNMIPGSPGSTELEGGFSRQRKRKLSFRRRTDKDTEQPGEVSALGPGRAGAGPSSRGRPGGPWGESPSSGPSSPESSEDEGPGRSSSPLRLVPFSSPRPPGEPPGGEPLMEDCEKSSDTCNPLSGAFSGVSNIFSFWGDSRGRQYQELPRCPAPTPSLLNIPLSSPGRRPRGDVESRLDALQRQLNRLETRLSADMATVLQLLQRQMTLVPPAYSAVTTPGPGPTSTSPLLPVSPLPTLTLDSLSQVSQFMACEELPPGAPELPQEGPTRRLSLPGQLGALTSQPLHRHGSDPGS
KCNQ1 pot: potentiators or activators of KCNQ1 channel, primary screen, cell-based, thallium flux, high-throughput | CHO-K1 KCNQ1, thallium flux FluxOR fluorescence; active compounds read high | B-score at 10 µM | 310,000 tested, 0.35% active;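 active means fluorescence ratio B-score, a plate-corrected score, at least three library SD, with initial intensity B-score within 5 SD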
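Doses: Single concentration per compound, DMSO matched to controls | Test system: KCNQ1-transfected CHO-K1 cells | Timing: 90 min dye loading and 20 min compound exposure, both at room temperature | Measured by: Kinetic FluxOR thallium fluorescence, 10-s 1-Hz baseline, 110-s post-stimulus read | Medium: Assay buffer with matched DMSO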
KCNK3 block: human KCNK3 channel inhibitors, primary screen, CHO cells, FluxOR thallium flux, B-score | Potassium channel subfamily K member 3 (Homo sapiens), O14649 | FluxOR fluorescence; active compounds read low | B-score at 10 µM | 340,000 tested, 0.84% active | AID 602410, 2012;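 active means B-score under library mean minus 4 SD, starting fluorescence ratio at most library mean plus 5 SD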;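 further: more negative B-score means stronger inhibition of thallium flux through KCNK3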
KCNK9 inh: KCNK9 potassium channel inhibitors, primary screen, HEK293 cells, thallium flux | FluxOR thallium flux fluorescence; active compounds read low | B-score at 10 µM | 310,000 tested, 1.2% active | AID 488922, 2010;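 active means ratio B-score over 3 SD below the library mean, with starting fluorescence within 5 SD of its mean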;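 further: negative B-score means less thallium flux so channel inhibition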
KCNK9 inh conf: KCNK9 potassium channel inhibitors, confirmation, HEK293 cells, thallium flux, duplicate. shares compounds with KCNK9 inh. FluxOR thallium flux fluorescence. inhibition, % at 10 µM. 4,900 tested, 43% active. AID 492992, 2010;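 active means thallium signal inhibited by more than 5 SD of the compound-free buffer control wells, on both duplicate plates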
Kir2-1 spec: mouse Kir2.1 channel inhibition, confirmation, selectivity assay for KCNK9 modulator project, cell-based, HEK293, thallium flux. shares compounds with KCNK9 inh. Kir2.1 cells, FluxOR thallium flux fluorescence. 4,900 tested, 4% active. inhibition, % at 10 µM;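 active means thallium signal drop more than 5 SD beyond the mean of the no-compound control wells, seen in both duplicate plates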;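 further: signal is fluorescence rise after thallium addition divided by baseline fluorescence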
HEK293 Tl ctr: thallium flux in non-induced HEK293 cells, confirmation, counter-screen for KCNK9 inhibitor project, cell-based, second counter screen, non-induced KCNK9-HEK293 | AID 492997, 2010 | 4,900 tested, 40% active | inhibition, % at 10 µM | FluxOR thallium flux | shares compounds with KCNK9 inh;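 active means thallium signal drop beyond 5 SD of the untreated control mean, on both duplicate plates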
Each line names hits and unclear results; the compound was inactive in the other large screens (follow-up assays come after a bar, where shown). Shown are actives, neighbours in structure and some others; about 3.1% of the full set was active somewhere.

Cc1ccc([N+](=O)[O-])cc1N=C(c1cccc(Br)c1)N1CCOCC1	KCNK3 block -12, KCNK9 inh -20 | KCNK9 inh conf 57% | Kir2-1 spec inactive | HEK293 Tl ctr 33%
Cc1ccc(SCCNC(=O)c2ccc([N+](=O)[O-])c(C)c2)cc1	none | KCNK9 inh conf inactive | Kir2-1 spec inactive | HEK293 Tl ctr inactive
CCOC(=O)C1(CCOc2ccccc2)CCN(Cc2ccc(F)c(OC)c2)CC1	none | KCNK9 inh conf inactive | Kir2-1 spec inactive | HEK293 Tl ctr inactive
CN(Cc1ccc(C(F)(F)F)cc1)C(=O)c1ccc(Oc2ccccc2)cc1	none | KCNK9 inh conf inactive | Kir2-1 spec inactive | HEK293 Tl ctr 26%
CC1(c2cccc3ccccc23)OC(=O)c2ccccc21 (configuration not stated)	none (no result: KCNQ1 inh, hERG protect, KCNQ1 pot, KCNK9 inh)
Cc1ccc(CSCc2ccc(C(=O)NCCC(C)C)o2)cc1	none | KCNK9 inh conf inactive | Kir2-1 spec inactive | HEK293 Tl ctr inactive
CN1CCN(CC(=O)Nc2ccc(OC(F)(F)F)cc2)CC1	none
COc1ccc(C(=O)CN2CCN(CCN3C(=O)c4cccc5cccc(c45)C3=O)CC2)cc1	none | KCNK9 inh conf inactive | Kir2-1 spec inactive | HEK293 Tl ctr inactive
COC(=O)c1ccccc1N/C=C/C(=O)c1ccc(Br)cc1	KCNK9 inh -12 | KCNK9 inh conf 43% | Kir2-1 spec inactive | HEK293 Tl ctr 38%
Cc1ccc(C)c(C(=O)COC(=O)c2cc(Cl)nc3ccccc23)c1	KCNK9 inh -9.41 | KCNK9 inh conf 67.0% | Kir2-1 spec inactive | HEK293 Tl ctr 45.0%
CC(C1CC2CCC1C2)n1c(-c2ccco2)n[nH]c1=S (configuration not stated)	KCNK9 inh -15 | KCNK9 inh conf 62% | Kir2-1 spec inactive | HEK293 Tl ctr inactive
CC(C)N1C(=O)C(Cc2nc3ccccc3c(=O)n2-c2ccccc2)c2ccccc21 (configuration not stated)	none | KCNK9 inh conf inactive | Kir2-1 spec inactive | HEK293 Tl ctr inactive
CCc1cc(C(=O)N(C)CC(=O)Nc2c(Cl)cccc2Cl)sc1C	none (no result: KCNQ1 inh, hERG protect, KCNQ1 pot, KCNK9 inh)
O=[N+]([O-])c1ccc(COc2cccc(CNc3ccc(Br)cc3)c2)cc1	KCNK9 inh -10 | KCNK9 inh conf inactive | Kir2-1 spec inactive | HEK293 Tl ctr 37%
O=c1c2ccccc2n(CC(O)CN2CCOCC2)c2ccccc12 (configuration not stated)	KCNK9 inh -14 | KCNK9 inh conf 33% | Kir2-1 spec inactive | HEK293 Tl ctr inactive
COc1cc(O)c(CC=C(C)C)c(O)c1C(=O)CCc1ccc(O)cc1	KCNK9 inh -14 | KCNK9 inh conf 32% | Kir2-1 spec inactive | HEK293 Tl ctr 34%
COc1ccc(C(=O)c2ccc3oc(-c4ccc(OC)cc4)c(-c4ccc(O)cc4)c3c2)cc1	none (no result: KCNQ1 inh, hERG protect, KCNQ1 pot, KCNK9 inh)
COc1cccc(/C(C)=N/N=C(\C)c2cccc(OC)c2)c1	KCNK9 inh -14 | KCNK9 inh conf 60% | Kir2-1 spec inactive | HEK293 Tl ctr inactive
Cc1ccc(N2C(=O)c3cccc(Oc4ccc(Cl)cc4)c3C2=O)c(C)c1	none
O=C(CCOc1ccccc1)Nc1ccnn1C1CCN(C(=O)CCC(F)(F)F)CC1	none
CC(Cl)C(=O)N1c2ccccc2CCc2ccccc21 (configuration not stated)	none
CC(C)c1nc(C(=O)N2CCCC(N3CCN(c4cccc(Cl)c4)CC3)C2)cs1 (configuration not stated)	none | KCNK9 inh conf inactive | Kir2-1 spec inactive | HEK293 Tl ctr inactive
Cc1sc2ncnc(SCC(=O)NCC3CCCO3)c2c1C (configuration not stated)	none (no result: KCNQ1 inh, hERG protect, KCNQ1 pot, KCNK9 inh)
O=C(OCc1nnc(-c2ccc(Cl)cc2)o1)c1ccc(O)cc1	none
COC(=O)c1sccc1NC(=O)CSc1ccccc1NS(=O)(=O)c1ccc(Cl)cc1	none
COc1ccccc1OCCCOc1ccc([N+](=O)[O-])cc1Cl	none | KCNK9 inh conf inactive | Kir2-1 spec inactive | HEK293 Tl ctr 36%
CCC(C)NC(=O)c1ccc(CNS(=O)(=O)c2ccc3c(c2)C(C)(C)C(=O)N3C)cc1 (configuration not stated)	none
COc1ccccc1N1CCN(C2CCCN(S(=O)(=O)c3cccc(Cl)c3)C2)CC1 (configuration not stated)	none | KCNK9 inh conf inactive | Kir2-1 spec inactive | HEK293 Tl ctr inactive
Cc1ccc(C(=O)NCC(c2ccc(F)cc2)N2CCOCC2)s1 (configuration not stated)	none (no result: KCNQ1 inh, hERG protect, KCNQ1 pot, KCNK9 inh)
COc1ccc(N(C)C(=O)c2ccc(NC(=O)CCS(=O)(=O)c3cccs3)cc2)cc1	none
CC(=O)Nc1ccc(NC(=O)CC(c2ccccc2)c2ccccc2)cc1	none
Cc1cc(=O)n2nc(N3CCC(C(=O)NCC(C)c4ccccc4)CC3)sc2n1 (configuration not stated)	none
Cc1cccc(CN2CCCC(C(=O)N3CCc4ccccc4C3)C2)c1 (configuration not stated)	none | KCNK9 inh conf inactive | Kir2-1 spec inactive | HEK293 Tl ctr inactive
O=C(NCCC1CCCCN1S(=O)(=O)c1ccccc1)C(=O)NCc1ccc(F)cc1 (configuration not stated)	none
O=[N+]([O-])c1ccccc1SN(Cc1ccccc1)c1ccccn1	KCNK9 inh -8.59 | KCNK9 inh conf 39.5% | Kir2-1 spec inactive | HEK293 Tl ctr 43.5%
COc1cc(OC)cc(-c2cc3nc4c(c(N5CCN(c6ncccn6)CC5)n3n2)CCCC4)c1	KCNK3 block -10, KCNK9 inh -8.3 | KCNK9 inh conf 31% | Kir2-1 spec inactive | HEK293 Tl ctr 34%
COc1cc(/C=C2\SC(=Nc3ccccc3)NC2=O)cc(Cl)c1O	none
Cc1cccc(OC2(c3ccccc3)OC(=O)c3ccccc32)c1C (configuration not stated)	KCNK9 inh -13.4 | KCNK9 inh conf 52.5% | Kir2-1 spec inactive | HEK293 Tl ctr 42.5%
COc1ccc(CCN2CC(C(=O)N(C)CC(=O)Nc3cccc(F)c3)CC2=O)cc1OC (configuration not stated)	none
CCOC(=O)C1CN(S(=O)(=O)c2ccccc2)CCN1S(=O)(=O)c1ccccc1 (configuration not stated)	none
O=C(NCCc1ccc(Cl)cc1)c1cc(S(=O)(=O)N2CCCCC2)c[nH]1	none
O=C(COC(=O)C1CCN(S(=O)(=O)c2ccccc2)CC1)NCCc1ccccc1	none (no result: KCNQ1 inh, hERG protect, KCNQ1 pot, KCNK9 inh)
